Data as given in ChEMBL document CHEMBL1671709, “Small-molecule screening using a whole-cell viral replication reporter gene assay identifies 2-{[2-(benzoylamino)benzoyl]amino}-benzoic acid as a novel antiadenoviral compound” (Antimicrob Agents Chemother, 2010).
Active and inactive are the calls of the source. The rule behind the calls is not given here.

Columns and labels:
Human adenovirus 5 [1] = assay: Antiviral activity against Human adenovirus type 5 infected in human A549 cells assessed as inhibition of viral replication by QPCR at 5 uM after 24 hrs; format: functional, organism-based
Procedure, shortened: (§1)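 A549 cells (~10^5/well) seeded the day before; compound (0.5–15 µM) and 1 pg Ad virions per cell added together in DMEM with 1% FBS, final DMSO <1%. After 24 h at 37 °C, 5% CO2, cells harvested and DNA extracted. Viral genomes quantified by real-time PCR against Ad5 DNA standard curves, normalized to cellular RNase P. EC50 taken as 50% inhibition of replication; three independent duplicate experiments.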

Human adenovirus 5 [2] = assay: Antiviral activity against Human adenovirus type 5 infected in human A549 cells assessed as inhibition of viral replication by QPCR at 15 uM after 24 hrs; format: functional, organism-based; procedure, shortened: as §1
[3] = Selectivity index, ratio of CC50 for human A549 cells to EC50 for Human adenovirus type 5; format: toxicity, cell-based; details: read-out: Selectivity Index
Procedure, shortened: (§2)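 About 50,000 A549 cells seeded the day before; compound titrated in DMEM with 1% FBS for 24 h. XTT then added and incubated 2 h at 37 °C, with absorbance read at 450 nm. CC50 is the concentration leaving 50% of cells viable. Selectivity index is CC50 divided by the QPCR EC50 for each virus. Three independent duplicate experiments.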

[4] = Cytotoxicity against human A549 cells by XTT assay; format: cell-based; procedure, shortened: as §2
Human adenovirus 5 [5] = assay: Inhibition of [35S]-labeled Human adenovirus type 5 F2853-5b binding to human A549 cells at 15 uM; format: functional, organism-based
Procedure, shortened: (§3)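 A549 cells detached with 0.05% EDTA, allowed to recover 1 h, then suspended in PBS with 1% FBS and 0.01% NaN3 (200,000/well) on ice. Compound at 5 and 15 µM final, DMSO <1%, plus 5 pg 35S-labeled Ad5 or Ad11p virions per cell, rocked 1 h on ice. Cells washed three times; bound radioactivity counted by liquid scintillation. Three independent duplicate experiments.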

Human adenovirus D37 = assay: Antiviral activity against Human adenovirus type 37 1477 infected in A549 cells assessed as inhibition of DNA replication by QPCR assay; format: functional, organism-based; details: Human mastadenovirus D, 1477, A549
Procedure, shortened: (§4)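 A549 cells (about 10^5/well) were seeded the day before. Compound (0.5–15 µM, DMSO <1%) and 1 pg virions/cell were added together in DMEM with 1% FBS and held 24 h at 37°C. DNA was then extracted and viral genomes counted by TaqMan QPCR (AdDF probe, Ad5 or Ad11 DNA standards 5–5×10^5 copies), normalized to RNase P. EC50 is the 50% replication inhibition point, from at least two independent duplicate experiments.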

A549 [6] = assay: Cytotoxicity against human A549 cells assessed as dead cells at 15 uM after 24 hrs using PI by FACS analysis; format: cell-based; details: a549, 24 h
Procedure, shortened: (§5)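 A549 cells (2×10^5) seeded the day before in DMEM with 1% FBS; K562 cells (200,000) in RPMI 1640 with 5% FBS added just before compound. Compound at 5 and 15 µM, DMSO <1%, 24 h at 37 °C, 5% CO2. Cells washed, resuspended in PBS with 1 µg propidium iodide; dead cells counted by flow cytometry. Two independent duplicate experiments.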

[7] = Antiviral activity against Human adenovirus type 4 RI-67 infected in A549 cells assessed as inhibition of DNA replication by QPCR assay; format: functional, cell-based, Human adenovirus 4; details: Human mastadenovirus E, RI-67, A549; procedure, shortened: as §4
[8] = Antiviral activity against Human adenovirus type 31 1315/63 infected in A549 cells assessed as inhibition of DNA replication by QPCR assay; format: functional, cell-based, Human adenovirus 31; details: Human mastadenovirus A, 1315/63, A549; procedure, shortened: as §4
K562 = assay: Cytotoxicity against human K562 cells assessed as dead cells at 15 uM after 24 hrs using PI by FACS analysis; format: cell-based; details: k562, 24 h; procedure, shortened: as §5
[9] = Antiviral activity against Human adenovirus type 11p in human K562 cells harboring green fluorescent protein-expressing RCAd11pGFP vector assessed as inhibition of RCAd11pGFP genome expression at 50 uM relative to untreated control; format: functional, Human adenovirus 11p; details: Human mastadenovirus B
Procedure, shortened: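 Single-point screen done once in K562 cells (50,000/well) in phenol-red-free RPMI with 5% FBS, with RCAd11pGFP at 1 pg/cell. Compound was at 50 µM final, from a 5 mM DMSO stock. Each plate held six DMSO-only uninfected wells and six infected DMSO wells. After 24 h at 37°C in 5% CO2, GFP fluorescence was read at 485 nm, then MTT viability.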

A549 [10] = assay: Antiviral activity against Human adenovirus type 11p slobitski infected in human A549 cells assessed as inhibition of hexon protein expression after 24 hrs using propidium iodide by FACS analysis; format: functional, cell-based; details: Human adenovirus 11p, in the assay text read “using anti-hexon monoclonal antibody” for “using propidium iodide”
Procedure, shortened: (§6)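 A549 cells (~2×10^5) seeded the day before. Compound (5 and 15 µM) added together with virus, 1 pg Ad5 or 0.5 pg Ad11p virions per cell, in DMEM with 1% FBS, DMSO <1%. After 24 h at 37 °C cells fixed in 2% paraformaldehyde and permeabilized with saponin. Stained with anti-hexon mouse monoclonal then Alexa Fluor 488 anti-mouse; read by flow cytometry. Two independent duplicate experiments.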

A549 [11] = assay: Inhibition of [35S]-labeled Human adenovirus type 11p slobitski binding to human A549 cells at 15 uM; format: functional, cell-based; details: Human adenovirus 11p; procedure, shortened: as §3
[12] = Selectivity index, ratio of CC50 for human A549 cells to EC50 for Human adenovirus type 11p; format: toxicity, cell-based; details: read-out: Selectivity Index; procedure, shortened: as §2
[13] = Antiviral activity against Human adenovirus type 11p slobitski infected in A549 cells assessed as inhibition of DNA replication by QPCR assay; format: functional, cell-based, Human adenovirus 11p; details: Human mastadenovirus B; procedure, shortened: as §4
[14] = Antiviral activity against Human adenovirus type 41 Tak infected in A549 cells assessed as inhibition of DNA replication by QPCR assay; format: functional, cell-based, Human adenovirus 41; details: Human mastadenovirus F; procedure, shortened: as §4
[15] = Antiviral activity against Human adenovirus type 11p infected in human A549 cells assessed as inhibition of viral replication by QPCR after 24 hrs; format: functional, cell-based, Human adenovirus 11p; details: Human mastadenovirus B, A549, 24 h; procedure, shortened: as §1
Human adenovirus 5 [16] = assay: Antiviral activity against Human adenovirus type 5 F2853-5b infected in human A549 cells assessed as inhibition of hexon protein expression after 24 hrs using propidium iodide by FACS analysis; format: functional, organism-based; details: in the assay text read “using anti-hexon monoclonal antibody” for “using propidium iodide”; procedure, shortened: as §6
[17] = Cytotoxicity against human K562 cells assessed as viable cells after 24 hrs by MTT assay; format: cell-based; details: read-out: Activity
Procedure, shortened: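 K562 cells (50,000/well) in phenol-red-free RPMI with 5% FBS, compound at 50 µM final (serial 25–0.78 µM in triplicate for dose-response), 24 h at 37 °C, 5% CO2, after the GFP fluorescence read. MTT added for 2 h, formazan dissolved in acidic isopropanol/Triton X-100, absorbance at 570 nm.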

Human adenovirus 5 [18] = assay: Antiviral activity against Human adenovirus type 5 infected in human A549 cells assessed as inhibition of viral replication by QPCR after 24 hrs; format: functional, organism-based; details: Human mastadenovirus C, A549, 24 h; procedure, shortened: as §1
Human adenovirus 5 [19] = assay: Antiviral activity against Human adenovirus type 5 F2853-5b infected in A549 cells assessed as inhibition of DNA replication by QPCR assay; format: functional, organism-based; details: Human mastadenovirus C; procedure, shortened: as §4
[20] = Antiviral activity against Human adenovirus type 11p in human K562 cells harboring green fluorescent protein-expressing RCAd11pGFP vector assessed as inhibition of RCAd11pGFP genome expression; format: functional, cell-based, Human adenovirus 11p; details: Human mastadenovirus B
Procedure, shortened: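 K562 cells (50,000/well) in phenol-red-free RPMI with 5% FBS, infected with RCAd11pGFP at 1 pg/cell. The 5 mM DMSO stock was diluted 1:1 serially from 25 to 0.78 µM, with final DMSO <1%, run in triplicate.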

[21] = Cytotoxicity against human Fibroblast cells assessed as dead cells at 15 uM after 24 hrs using PI by FACS analysis; format: cell-based
A549 [22] = assay: Antiviral activity against Human adenovirus type 11p in human A549 cells harboring green fluorescent protein-expressing RCAd11pGFP vector assessed as inhibition of RCAd11pGFP genome expression; format: functional, cell-based; details: Human adenovirus 11p

For `O=C(Nc1ccccc1C(=O)Nc1ccccc1C(=O)Nc1ccccc1C(=O)O)c1ccccc1`, the inhibition (Human adenovirus 5 [1]) was “inactive” and the inhibition (Human adenovirus 5 [2]) was “inactive”.

For `O=C(Nc1ccccc1C(=O)Nc1ccccc1C(=O)O)c1ccccc1`, the selectivity ratio [3] was 54, the CC50 [4] was 199 µM and the inhibition (Human adenovirus 5 [5]) was “inactive”. The EC50 (Human adenovirus D37) was 4.7 µM, the inhibition (Human adenovirus 5 [1]) was “Active” and the Activity (A549 [6]) was under 2%. For the same compound, the EC50 [7] was 3.6 µM, the EC50 [8] was 3.9 µM and the Activity (K562) was under 2%. For the same compound, the inhibition at 50 µM [9] was 100%, the inhibition (A549 [10]) was “Dose-dependent effect” and the inhibition (Human adenovirus 5 [2]) was “Active”. The inhibition (A549 [11]) was “inactive”, the selectivity ratio [12] was 68 and the EC50 [13] was 2.9 µM. For the same compound, the EC50 [14] was 2.4 µM, the EC50 [15] was 2.9 µM and the inhibition (Human adenovirus 5 [16]) was “Dose-dependent effect”. It also gave a viability at 24 h [17] of 100%, an EC50 (Human adenovirus 5 [18]) of 3.7 µM and an EC50 (Human adenovirus 5 [19]) of 3.7 µM. For the same compound, the EC50 [20] was 28.6 µM, the Activity [21] was under 2% and the inhibition (A549 [22]) was “Active”.

With `Nc1ccn(C[C@@H](CO)OCP(=O)(O)O)c(=O)n1` [CIDOFOVIR] the EC50 [13] was 16.5 µM and the EC50 (Human adenovirus 5 [19]) was 19.9 µM.

For `O=C(Nc1ccccc1C(=O)O)c1ccccc1`, the inhibition (Human adenovirus 5 [1]) was “inactive” and the inhibition (Human adenovirus 5 [2]) was “inactive”.
